This is an account of results in ChEMBL document CHEMBL4725436, “Gibberellin JRA-003: A Selective Inhibitor of Nuclear Translocation of IKKα” (ACS Med Chem Lett, 2020).

Active and inactive are the calls of the source. The rule behind the calls is not given here.

Test [1] addresses T1, Inhibitor of nuclear factor kappa-B kinase subunit alpha (Homo sapiens) (UniProt O15111).
T1 sequence (whole entry): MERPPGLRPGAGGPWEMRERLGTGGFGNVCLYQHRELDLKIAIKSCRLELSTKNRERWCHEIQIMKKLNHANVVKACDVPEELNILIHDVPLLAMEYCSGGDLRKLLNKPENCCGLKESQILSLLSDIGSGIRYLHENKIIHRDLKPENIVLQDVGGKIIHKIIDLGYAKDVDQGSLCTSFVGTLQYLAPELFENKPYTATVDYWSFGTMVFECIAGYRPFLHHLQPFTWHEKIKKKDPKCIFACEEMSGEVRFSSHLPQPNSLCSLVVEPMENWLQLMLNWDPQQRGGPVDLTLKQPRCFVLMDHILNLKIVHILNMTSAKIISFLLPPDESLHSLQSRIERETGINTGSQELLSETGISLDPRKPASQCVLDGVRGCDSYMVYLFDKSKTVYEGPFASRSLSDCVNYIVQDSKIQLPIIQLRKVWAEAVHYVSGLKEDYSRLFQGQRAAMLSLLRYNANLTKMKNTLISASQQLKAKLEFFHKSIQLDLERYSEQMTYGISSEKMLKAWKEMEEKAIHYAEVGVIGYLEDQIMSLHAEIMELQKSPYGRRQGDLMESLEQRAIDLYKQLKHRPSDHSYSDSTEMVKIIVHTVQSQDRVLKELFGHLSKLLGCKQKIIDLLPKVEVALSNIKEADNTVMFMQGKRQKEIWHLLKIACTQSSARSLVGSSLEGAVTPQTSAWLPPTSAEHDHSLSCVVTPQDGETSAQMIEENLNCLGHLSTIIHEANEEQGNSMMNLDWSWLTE
Description: Binding affinity to IKKalpha in human HeLa cells at 50 uM preincubated with IL-1 beta for 3 hrs followed by incubation with compound for 2 hrs by pull down based western blotting analysis. The test is classed as cell-based. The procedure, abridged:
(§1)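 Alkyne-tagged probe pull-down in IL-1β-stimulated HeLa cells. Protein captured by the probe was analysed by Western blotting.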

Test [2] is described as follows: Cytotoxicity against human Hs895T cells assessed as reduction in cell viability measured after 24 hrs by CellTiter-Glo luminescent assay. The test is classed as functional, cell-based. The procedure, abridged:
(§2)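 High-throughput viability screen of test agents across a panel of 22 cancerous and noncancerous human cell lines. Viability was read by CellTiter-Glo luminescence.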

In the next test the test system is CA46. Description: Cytotoxicity against human CA46 cells assessed as reduction in cell viability measured after 24 hrs by CellTiter-Glo luminescent assay. As to conditions: CA46, 24 h. The test is classed as functional, cell-based. An outline of the steps: as §2
Test [3] is described as follows: Cytotoxicity against human Hs578Bst cells assessed as reduction in cell viability measured after 24 hrs by CellTiter-Glo luminescent assay. The test is classed as cell-based. An outline of the steps: as §2
In a further test the test system is SUD4. In words: Cytotoxicity against human SU-DHL-4 cells assessed as reduction in cell viability measured after 24 hrs by CellTiter-Glo luminescent assay. The test is classed as functional, cell-based. The conditions noted are these: SU-DHL-4, 24 h. An outline of the steps: as §2
Test [4] can be described thus: Inhibition of IKKalpha/IKKbeta in human HEK293T cells transfected with firefly luciferase gene assessed as inhibition of TNF-alpha-stimulated NF-kappaB signalling preincubated for 1 hr followed by TNF alpha stimulation measured after 3 hrs by luciferase reporter gene assay. The test is classed as cell-based. As to conditions: HEK-293T. The procedure, abridged: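 Commercial NF-κB-driven luciferase reporter assay in HEK 293T cells stimulated with TNFα. EC50 was derived from the luminescence readout.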

For another test, the system named is Hs-578T. Description: Cytotoxicity against human Hs-578T cells assessed as reduction in cell viability measured after 24 hrs by CellTiter-Glo luminescent assay. The test is classed as functional, cell-based. The procedure, abridged: as §2
Test [5] addresses T1, Inhibitor of nuclear factor kappa-B kinase subunit alpha (Homo sapiens). In words: Inhibition of JRA-031 binding to IKKalpha in TNF-alpha-stimulated human HEK293T cells at 1 uM pretreated with compound for 1 hr followed by labeling with JRA-031 for 1 hr followed by stimulation with TNF-alpha for 1 hr by pull down based mass spectrometry. The test is classed as cell-based. The conditions noted are these: HEK-293T.

For another test, the system named is RCK8. In words: Cytotoxicity against human RC-K8 cells assessed as reduction in cell viability measured after 24 hrs by CellTiter-Glo luminescent assay. The test is classed as functional, cell-based. As to conditions: RCK8, 24 h. An outline of the steps:
as §2

Test [6] deals with T2, Inhibitor of nuclear factor kappa-B kinase subunit beta (Homo sapiens) (UniProt O14920).
T2 sequence (whole entry): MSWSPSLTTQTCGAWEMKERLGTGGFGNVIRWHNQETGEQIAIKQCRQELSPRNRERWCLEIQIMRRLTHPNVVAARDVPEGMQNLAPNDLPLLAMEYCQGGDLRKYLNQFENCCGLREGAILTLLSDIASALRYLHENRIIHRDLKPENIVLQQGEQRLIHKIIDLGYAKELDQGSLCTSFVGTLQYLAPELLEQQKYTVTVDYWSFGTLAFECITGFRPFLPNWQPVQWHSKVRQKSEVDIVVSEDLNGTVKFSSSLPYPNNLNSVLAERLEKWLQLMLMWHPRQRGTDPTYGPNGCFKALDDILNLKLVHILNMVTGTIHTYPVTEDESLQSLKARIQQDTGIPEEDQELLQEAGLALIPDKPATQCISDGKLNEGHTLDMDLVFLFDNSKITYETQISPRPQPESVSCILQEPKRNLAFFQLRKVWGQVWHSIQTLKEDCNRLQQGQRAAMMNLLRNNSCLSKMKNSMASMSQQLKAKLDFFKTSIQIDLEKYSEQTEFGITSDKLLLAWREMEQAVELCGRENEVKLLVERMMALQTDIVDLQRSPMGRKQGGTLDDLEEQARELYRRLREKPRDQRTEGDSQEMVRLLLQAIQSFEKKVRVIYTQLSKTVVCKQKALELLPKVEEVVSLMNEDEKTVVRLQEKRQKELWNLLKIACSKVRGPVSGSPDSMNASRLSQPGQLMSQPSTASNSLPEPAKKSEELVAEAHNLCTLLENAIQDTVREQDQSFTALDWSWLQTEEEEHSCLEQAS
Description: Inhibition of JRA-031 binding to IKKbeta in TNF-alpha-stimulated human HEK293T cells at 1 uM pretreated with compound for 1 hr followed by labeling with JRA-031 for 1 hr followed by stimulation with TNF-alpha for 1 hr by pull down based mass spectrometry. The test is classed as cell-based. As to conditions: HEK-293T.

Another test deals with PSN1. In words: Cytotoxicity against human PSN1 cells assessed as reduction in cell viability measured after 24 hrs by CellTiter-Glo luminescent assay. The class given is functional, cell-based. The conditions noted are these: PSN1, 24 h. The procedure, abridged:
as §2

The next test deals with HCC1599. Description: Cytotoxicity against human HCC1599 cells assessed as reduction in cell viability measured after 24 hrs by CellTiter-Glo luminescent assay. As to conditions: HCC1599, 24 h. The class given is functional, cell-based. An outline of the steps: as §2
A further test deals with NCI-H446. Description: Cytotoxicity against human NCI-H446 cells assessed as reduction in cell viability measured after 24 hrs by CellTiter-Glo luminescent assay. The conditions noted are these: NCI-H446, 24 h. The class given is functional, cell-based. The procedure, abridged: as §2
Test [7] in a line: Cytotoxicity against human Hs895SK cells assessed as reduction in cell viability measured after 24 hrs by CellTiter-Glo luminescent assay. The class given is cell-based. As to conditions: Hs 895.Sk. The procedure, abridged:
as §2

The test system of a further test is HEK-293T. In words: Cytotoxicity against human HEK293T cells assessed as reduction in cell viability measured after 24 hrs by CellTiter-Glo luminescent assay. The test is classed as cell-based. An outline of the steps: as §2
Test [8] can be described thus: Cytotoxicity against human Hs888Lu cells assessed as reduction in cell viability measured after 24 hrs by CellTiter-Glo luminescent assay. The test is classed as cell-based. The procedure, abridged:
as §2

For test [9], the target named is T1, Inhibitor of nuclear factor kappa-B kinase subunit alpha (Homo sapiens). Description: Binding affinity to IKKalpha in human HeLa cells at 10 uM preincubated with IL-1 beta for 3 hrs followed by incubation with compound for 2 hrs by pull down based western blotting analysis. The test is classed as cell-based. The procedure, abridged:
as §1

Test [10] shares this target. In words: Irreversible covalent binding affinity to IKKalpha in human HeLa cells at 10 uM preincubated with IL-1 beta for 3 hrs followed by incubation with compound for 2 hrs measured following rigorous washing by pull down based western blotting analysis. The test is classed as cell-based. An outline of the steps: as §1

For `C#CCCNC(=O)[C@H]1[C@H]2[C@@]3(C=C[C@H](O)[C@@]2(C)C(=O)O3)[C@@H]2CC[C@]3(O)C[C@@]21CC3=C`, the inhibition entry in test [1] was “inactive”.

For the compound `C=C1C[C@]23C[C@@]1(O)CC[C@H]2[C@@]12C=C[C@H](O)[C@@](C)(C(=O)O1)[C@H]2[C@@H]3C(=O)OC`, the IC50 (in test [2]; in the test with CA46; in test [3]; with SUD4; in the test with Hs-578T; in the test on RCK8) was greater than 10 µM throughout. Moreover, the half-inhibitory concentration (IC50) (in the test with PSN1; in the test with HCC1599; in the test with NCI-H446; in test [7]; in the test with HEK-293T; in test [8]) was greater than 10 µM in each case. Also, the 50% effective concentration (EC50) in test [4] is greater than 100 µM. In addition, the inhibition result in [5] and in test [6] was “inactive” each time.

`C#CCCNC(=O)[C@H]1[C@@H]2[C@@]3(C)C(=O)C=C[C@@]2(OC3=O)[C@@H]2CC[C@]3(O)C[C@@]21CC3=C`: the inhibition result in test [9] and in test [10] was “Active” throughout.

On to `C=C1[C@@H](O)[C@]23C[C@@]1(O)CC[C@H]2[C@@]12C=C[C@H](O)[C@@](C)(C(=O)O1)[C@H]2[C@@H]3C(=O)OC`, for which the IC50 (in test [2]; in the test with CA46; in test [3]; in the test with SUD4; with Hs-578T; in the test on RCK8) was greater than 10 µM each time. Also, the IC50 (with PSN1; in the test on HCC1599; with NCI-H446; in test [7]; in the test with HEK-293T; in [8]) was greater than 10 µM in each case. Further, the EC50 in test [4] was greater than 100 µM.

As to `C=C1C[C@]23C[C@@]1(O)CC[C@H]2c1ccc(O)c(C)c1[C@@H]3C(=O)OC`, the IC50 (in test [2]; in the test with CA46; in [3]; in the test with SUD4; in the test on Hs-578T; in the test on RCK8) was greater than 10 µM each time. The IC50 (in the test with PSN1; with HCC1599; with NCI-H446; in [7]; in the test on HEK-293T; in test [8]) was greater than 10 µM throughout. The EC50 in test [4] was greater than 100 µM.

Regarding `COC(=O)/C=C/Oc1ccc2c(c1C)[C@H](C(=O)OC)[C@@]13CC(=O)[C@@](C)(CC[C@@H]21)C3`, the IC50 (in [2]; with CA46; in test [3]; with SUD4; in the test on Hs-578T; in the test with RCK8) was greater than 10 µM each time. For the same compound, the IC50 (in the test on PSN1; with HCC1599; in the test on NCI-H446; in test [7]; in the test with HEK-293T; in test [8]) was greater than 10 µM in each case. In addition, the EC50 in test [4] is greater than 100 µM.

Regarding `C=C1[C@@H](O)[C@]23C[C@@]1(O)CC[C@@H]2c1cccc(C)c1[C@@H]3C(=O)OC`, the IC50 (in [2]; in the test on CA46; in test [3]; with SUD4; with Hs-578T; in the test on RCK8) was greater than 10 µM each time. The IC50 (in the test with PSN1; in the test on HCC1599; in the test on NCI-H446; in test [7]; in the test with HEK-293T; in test [8]) was greater than 10 µM throughout. Moreover, in test [4], the EC50 is greater than 100 µM.

Consider `C=C1C(=O)[C@]23C[C@@]1(O)CC[C@H]2[C@@]12C=CC(=O)[C@@](C)(C(=O)O1)[C@H]2[C@@H]3C(=O)OC`, for which the IC50 (in [2]; in test [3]; with PSN1; in [7]; in test [8]) was greater than 10 µM each time. Moreover, the EC50 is 0.88 µM in the test with CA46; less than 0.04 µM with SUD4; 1.7 µM in test [4]; 5.2 µM in the test on Hs-578T; 0.072 µM in the test with RCK8; 0.83 µM in the test with HCC1599. The EC50 is less than 0.04 µM with NCI-H446 and 7.1 µM with HEK-293T.

`C=C1C[C@]23C[C@@]1(O)CC[C@H]2c1cc(Br)c(O)c(C)c1[C@@H]3C(=O)OC`: the IC50 (in test [2]; with CA46; in [3]; in the test with SUD4; in the test with Hs-578T; in the test with RCK8) was greater than 10 µM each time. Further, the IC50 (with PSN1; with HCC1599; with NCI-H446; in test [7]; in the test with HEK-293T; in test [8]) was greater than 10 µM throughout. In test [4], the EC50 is greater than 100 µM.

On to `C=C1[C@@H]2OC(=O)[C@H]3c4c(C)cccc4[C@@H]4CC[C@]1(O)C[C@@]243`, for which the half-maximal inhibitory concentration (IC50) (in [2]; in the test with CA46; in test [3]; with SUD4; in the test on Hs-578T; with RCK8) was greater than 10 µM in each case. The IC50 (in the test on PSN1; in the test with HCC1599; in the test with NCI-H446; in [7]; with HEK-293T; in [8]) was greater than 10 µM each time. Besides, the EC50 in [4] was greater than 100 µM.
